Consider 13 compounds from PubChem BioAssay AID602315 (Southern Research Specialized Biocontainment Screening …, 2012).

In this experiment the target is M1-family alanyl aminopeptidase (Plasmodium falciparum 3D7). Description: PfM1AAP aminopeptidase inhibitors, dose response, counter-screen for PfM17LAP inhibitor project, biochemical, QFRET, set 3 (AID 602315). Conditions: recombinant PfM1AAP, H-Leu-NHMec fluorogenic cleavage; for inhibition: at 100 µM (top of the series). The procedure, abridged: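 Evaluation: % inhibition and fitted IC50; test system: recombinant PfM1AAP enzyme; signal: fluorescence, ex 370/em 460 nm; buffer or medium: Tris pH 7.5 buffer with cobalt chloride; control set: enzyme-free wells as background reference; incubation: enzyme–substrate reaction 90 min at room temperature; also added: 0.1 mM H-Leu-NHMec; dosing: 10 doses, 100–0.2 µM, 1:2 steps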
A general note: The purpose of a counterscreen is to sort out artefacts and off-target activity.

Records with an inconclusive call do not appear. Calls of active or inactive are those of the source.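 The calls were made as follows: active = inhibition of 30% or more at any tested concentration; inactive = the rest, inconclusive results apart.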

As for `O=C(NO)c1ccc2ccccc2c1`, the inhibition entry was “inactive”.

As a reminder, the IC50 is the point on the concentration scale where inhibition reaches its midpoint. For the compound `CCCCOc1cccc(CC(=O)NO)c1`, the IC50 is 26 µM.

For `CCCOc1ccc(CC(=O)NO)cc1`, the IC50 was 16.7 µM.

With `CCCCOc1ccc(CN(O)C(=O)c2ccccc2)cc1`, the inhibition entry was “inactive”.

As for `CCCCOc1ccc(C(C)C(=O)OC)cc1` (stereo not drawn), the inhibition result was “inactive”.

As to `CCCCOc1ccc(C(C)C(=O)O)cc1` (stereo not drawn), the inhibition entry is “inactive”.

On to `CN(C)CCOc1ccc(CC(=O)O)cc1`, for which the inhibition result is “inactive”.

Regarding `CCCCOc1ccc(C(C)(C)C(=O)O)cc1`, the inhibition result was “inactive”.

Regarding `CCC(C)Oc1ccc(CC(=O)NO)cc1` (stereo not drawn), the IC50 is 20.2 µM.

In the case of `CCCCOc1ccc(C(C)(C)C(=O)NO)cc1`, the inhibition entry was “inactive”.

For `CCCCOc1cccc(CC(=O)OC)c1`, the inhibition entry was “inactive”.

As to `CCCCOc1ccc(C(C)C(=O)NO)cc1` (stereo not drawn), the IC50 was 28.2 µM.

For `CCCCOc1ccc(CN(O)C(C)=O)cc1`, the inhibition result was “inactive”.
